Activity calls are given as the source filed them. No cut-off for these calls is given here.
Key:
[1] = biological target: T1, Histone-lysine N-methyltransferase EHMT2 (Homo sapiens, UniProt Q96KQ7); test: Inhibition of HMT-G9a using S-adenosylmethionine and biotinylated H3 peptide after 1 hr
T1 sequence (Q96KQ7 whole entry): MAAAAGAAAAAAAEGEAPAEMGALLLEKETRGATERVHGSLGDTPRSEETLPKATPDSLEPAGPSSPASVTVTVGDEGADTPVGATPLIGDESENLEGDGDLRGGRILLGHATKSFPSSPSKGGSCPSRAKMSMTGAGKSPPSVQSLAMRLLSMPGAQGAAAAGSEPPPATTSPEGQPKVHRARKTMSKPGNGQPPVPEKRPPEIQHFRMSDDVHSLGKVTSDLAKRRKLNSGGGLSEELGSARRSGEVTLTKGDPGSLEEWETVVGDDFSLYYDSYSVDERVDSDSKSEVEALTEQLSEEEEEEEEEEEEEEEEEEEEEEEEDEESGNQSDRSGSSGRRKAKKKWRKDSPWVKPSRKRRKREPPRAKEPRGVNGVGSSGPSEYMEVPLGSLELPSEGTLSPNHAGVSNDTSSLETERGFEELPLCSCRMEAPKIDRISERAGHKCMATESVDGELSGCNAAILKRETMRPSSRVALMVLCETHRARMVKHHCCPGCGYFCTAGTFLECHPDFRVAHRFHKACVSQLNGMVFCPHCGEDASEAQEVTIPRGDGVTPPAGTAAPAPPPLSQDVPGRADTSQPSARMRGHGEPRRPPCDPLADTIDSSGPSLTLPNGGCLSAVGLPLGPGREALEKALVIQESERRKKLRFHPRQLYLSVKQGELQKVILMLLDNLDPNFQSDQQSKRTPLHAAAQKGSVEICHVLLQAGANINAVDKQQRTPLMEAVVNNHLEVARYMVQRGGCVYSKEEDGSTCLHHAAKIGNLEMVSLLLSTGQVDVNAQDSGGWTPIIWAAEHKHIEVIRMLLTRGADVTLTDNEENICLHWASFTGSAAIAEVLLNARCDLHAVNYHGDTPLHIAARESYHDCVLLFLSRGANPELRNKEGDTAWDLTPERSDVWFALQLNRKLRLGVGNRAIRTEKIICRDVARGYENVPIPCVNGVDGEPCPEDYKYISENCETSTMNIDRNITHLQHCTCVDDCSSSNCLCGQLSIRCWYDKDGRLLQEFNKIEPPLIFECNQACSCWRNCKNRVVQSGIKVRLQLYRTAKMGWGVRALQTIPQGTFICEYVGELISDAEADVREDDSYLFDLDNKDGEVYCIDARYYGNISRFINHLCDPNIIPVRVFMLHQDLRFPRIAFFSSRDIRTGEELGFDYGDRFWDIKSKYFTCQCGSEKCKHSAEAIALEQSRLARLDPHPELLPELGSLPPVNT
How it was run: (§1)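 GST-G9a (200 ng) or His-Set7/9 (931 ng) with BSA preincubated with compound (DMSO) in Tris-HCl pH 8.5 buffer with MgCl₂, KCl, 2-mercaptoethanol, sucrose, 1 h rt; then SAM (50 ng) and biotinylated H3 peptide (50 ng), 37 °C 2 h, boiled. Captured on streptavidin plate; G9a: anti-methylated-lysine antibody, Set7/9: anti-dimethyl-H3K4 antibody; HRP secondary, TMB, A650.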

P388 = test: Cytotoxicity against mouse P388 cells after 96 hrs by MTT assay; type: functional, cell-based; settings: P388, 96 h
How it was run: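 P388 cells grown in RPMI-1640 with 10% FBS, kanamycin and 2-hydroxyethyl disulfide at 37 °C, 5% CO2; seeded at 1 × 10⁴ cells/mL, test solution in RPMI-1640 added, 96 h incubation. MTT (1 mg/mL) added for 3 h, cells dissolved in DMSO after centrifugation; IC₅₀ determined.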

[2] = biological target: T2, Histone-lysine N-methyltransferase SETD7 (Homo sapiens) (UniProt Q8WTS6); test: Inhibition of HMT-set7/9 using S-adenosylmethionine and biotinylated H3 peptide at 100 uM after 1 hr; how it was run: as §1
T2 sequence (whole entry): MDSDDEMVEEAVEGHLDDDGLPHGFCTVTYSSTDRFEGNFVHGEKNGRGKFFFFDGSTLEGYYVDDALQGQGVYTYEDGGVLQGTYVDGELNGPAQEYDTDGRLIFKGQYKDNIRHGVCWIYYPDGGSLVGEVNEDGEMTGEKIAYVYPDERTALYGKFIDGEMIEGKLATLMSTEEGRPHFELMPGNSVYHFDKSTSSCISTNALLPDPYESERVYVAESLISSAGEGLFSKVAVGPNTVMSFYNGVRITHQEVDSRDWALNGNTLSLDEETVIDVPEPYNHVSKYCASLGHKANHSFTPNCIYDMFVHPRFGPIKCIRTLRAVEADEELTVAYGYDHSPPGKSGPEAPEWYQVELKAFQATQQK

| Structure (SMILES) | IC50 [1] [nM] | IC50 (P388) [nM] | inhibition [2] |
| --- | --- | --- | --- |
| C=C1C(=O)N2[C@H]3C(=CC=C[C@@H]3O)C[C@@]2(SC)C(=O)N1C | > 100000 | 3400 | inactive |
| CN1C(=O)[C@]23Cc4ccccc4N2C(=O)[C@@]1(CO)SS3 | 55000 | 58 | inactive |
| CN1C(=O)[C@]23Cc4cccc(O)c4N2C(=O)[C@@]1(CO)SS3 | 2600 | 56 | inactive |
| CS[C@]1(CO)C(=O)N2[C@H]3C(=CC=C[C@@H]3O)C[C@@]2(SC)C(=O)N1C [BIS(DETHIO)BIS(METHYLTHIO)GLIOTOXIN] | > 100000 | 110 | inactive |
| CS[C@]1(CO)C(=O)N2c3c(O)cccc3C[C@@]2(SC)C(=O)N1C [DEHYDROBIS(METHYLTHIO)GLIOTOXIN] | 58000 | 110 | inactive |
| CN1C(=O)[C@]23CC4=CC=C[C@H](O)[C@H]4N2C(=O)[C@@]1(CO)SSSS3 [GLIOTOXIN G] | 2100 | 20 | inactive |
| CN1C(=O)[C@]23CC4=CC=C[C@H](O)[C@H]4N2C(=O)[C@@]1(CO)SS3 [GLIOTOXIN] | 6400 | 24 | inactive |
